Test results from ChEMBL document CHEMBL1122906, “Improved antagonists of luteinizing hormone-releasing hormone modified in position 7” (1985).
Square brackets hold non-standard residues; d marks the D form. Peptide text beside a SMILES is read from it. dPhe(4-Cl) = N[C@H](Cc1ccc(Cl)cc1)C(=O)O; d2Nal = N[C@H](Cc1ccc2ccccc2c1)C(=O)O

How the values were obtained:
Format in all cases: functional
Rattus norvegicus [1] = organism: Rattus norvegicus; experiment: Percent anti-ovulatory activity in Sprague-Dawley rats against percent of 8 rats that did not ovulate at dose 50 microg
Procedure, shortened: (§1)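 Antiovulatory activity was tested in Sprague-Dawley rats using the standard rat antiovulatory assay. Analogues were given in a 40% propylene glycol-saline vehicle at the stated microgram dose. The value is the percentage of the (n) rats in each group in which ovulation was blocked.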

Rattus norvegicus [2] = organism: Rattus norvegicus; experiment: Percent anti-ovulatory activity in Sprague-Dawley rats against percent of 10 rats that did not ovulate at dose 1 microg; procedure, shortened: as §1
Rattus norvegicus [3] = organism: Rattus norvegicus; experiment: Percent anti-ovulatory activity in Sprague-Dawley rats against percent of 10 rats that did not ovulate at dose 3 microg; procedure, shortened: as §1
Rattus norvegicus [4] = organism: Rattus norvegicus; experiment: Percent anti-ovulatory activity in Sprague-Dawley rats against percent of 10 rats that did not ovulate at dose 0.5 microg; procedure, shortened: as §1
Rattus norvegicus [5] = organism: Rattus norvegicus; experiment: Percent anti-ovulatory activity in Sprague-Dawley rats against percent of 13 rats that did not ovulate at dose 0.5 microg; procedure, shortened: as §1
Rattus norvegicus [6] = organism: Rattus norvegicus; experiment: Percent anti-ovulatory activity in Sprague-Dawley rats against percent of 9 rats that did not ovulate at dose 1 microg; procedure, shortened: as §1
Rattus norvegicus [7] = organism: Rattus norvegicus; experiment: Percent anti-ovulatory activity in Sprague-Dawley rats against percent of 7 rats that did not ovulate at dose 3 microg; procedure, shortened: as §1
Rattus norvegicus [8] = organism: Rattus norvegicus; experiment: Percent anti-ovulatory activity in Sprague-Dawley rats against percent of 11 rats that did not ovulate at dose 1 microg; procedure, shortened: as §1
Rattus norvegicus [9] = organism: Rattus norvegicus; experiment: Percent anti-ovulatory activity in Sprague-Dawley rats against percent of 12 rats that did not ovulate at dose 3 microg; procedure, shortened: as §1
Rattus norvegicus [10] = organism: Rattus norvegicus; experiment: Percent anti-ovulatory activity in Sprague-Dawley rats against percent of 9 rats that did not ovulate at dose 3 microg; procedure, shortened: as §1
Rattus norvegicus [11] = organism: Rattus norvegicus; experiment: Percent anti-ovulatory activity in Sprague-Dawley rats against percent of 8 rats that did not ovulate at dose 1 microg; procedure, shortened: as §1
Rattus norvegicus [12] = organism: Rattus norvegicus; experiment: Percent anti-ovulatory activity in Sprague-Dawley rats against percent of 13 rats that did not ovulate at dose 1 ug; procedure, shortened: as §1
Rattus norvegicus [13] = organism: Rattus norvegicus; experiment: Percent anti-ovulatory activity in Sprague-Dawley rats against percent of 8 rats that did not ovulate at dose 3 microg; procedure, shortened: as §1
Rattus norvegicus [14] = organism: Rattus norvegicus; experiment: Percent anti-ovulatory activity in Sprague-Dawley rats against percent of 10 rats that did not ovulate at dose 1 ug; procedure, shortened: as §1
Rattus norvegicus [15] = organism: Rattus norvegicus; experiment: Percent anti-ovulatory activity in Sprague-Dawley rats against percent of 5 rats that did not ovulate at dose 1 microg; procedure, shortened: as §1
Rattus norvegicus [16] = organism: Rattus norvegicus; experiment: Percent anti-ovulatory activity in Sprague-Dawley rats against percent of 11 rats that did not ovulate at dose 3 microg; procedure, shortened: as §1
Rattus norvegicus [17] = organism: Rattus norvegicus; experiment: Percent anti-ovulatory activity in Sprague-Dawley rats against percent of 10 rats that did not ovulate at dose 50 microg; procedure, shortened: as §1
Rattus norvegicus [18] = organism: Rattus norvegicus; experiment: Percent anti-ovulatory activity in Sprague-Dawley rats against percent of 10 rats that did not ovulate at dose 3 ug; procedure, shortened: as §1
Rattus norvegicus [19] = organism: Rattus norvegicus; experiment: Percent anti-ovulatory activity in Sprague-Dawley rats against percent of 11 rats that did not ovulate at dose 0.5 ug; procedure, shortened: as §1
Rattus norvegicus [20] = organism: Rattus norvegicus; experiment: Percent anti-ovulatory activity in Sprague-Dawley rats against percent of 13 rats that did not ovulate at dose 7.5 microg; procedure, shortened: as §1

Q: Which Activity (Rattus norvegicus [1]) does the source give for `CC(=O)N[C@H](Cc1ccc2ccccc2c1)C(=O)N[C@H](Cc1ccc(Cl)cc1)C(=O)N[C@H](Cc1c[nH]c2ccccc12)C(=O)N[C@@H](CO)C(=O)N[C@H]1CSSC[C@@H](C(=O)N[C@@H](CCCN=C(N)N)C(=O)N2CCC[C@H]2C(=O)N[C@H](C)C(N)=O)NC(=O)[C@@H](CCCN=C(N)N)NC1=O` here?
A: 0%

Q: For `CC(=O)N[C@H](Cc1ccc(Cl)cc1)C(=O)N[C@H](Cc1ccc(Cl)cc1)C(=O)N[C@H](Cc1c[nH]c2ccccc12)C(=O)N[C@@H](CO)C(=O)N[C@@H](Cc1ccc(O)cc1)C(=O)N[C@H](CCCN=C(N)N)C(=O)N[C@@H](Cc1ccccc1)C(=O)N[C@@H](CCCN=C(N)N)C(=O)N1CCC[C@H]1C(=O)N[C@H](C)C(N)=O` (Ac-[dPhe(4-Cl)][dPhe(4-Cl)][dW]SY[dR]FRP[dA]-NH2), which Activity (Rattus norvegicus [2]) is on record?
A: 20%

Q: `CC(=O)N[C@H](Cc1ccc2ccccc2c1)C(=O)N[C@H](Cc1ccc(Cl)cc1)C(=O)N[C@H](Cc1c[nH]c2ccccc12)C(=O)N[C@@H](CO)C(=O)N[C@@H](Cc1ccc(O)cc1)C(=O)N[C@H](CCCN=C(N)N)C(=O)N[C@@H](Cc1ccc2ccccc2c1)C(=O)N[C@@H](CCCN=C(N)N)C(=O)N1CCC[C@H]1C(=O)N[C@H](C)C(N)=O` was tested. Which Activity (Rattus norvegicus [3]) did it give?
A: 100%

Q: What about the Activity (Rattus norvegicus [4]) of the same compound?
A: 0%

Q: For `CC(=O)N[C@H](Cc1ccc2ccccc2c1)C(=O)N[C@H](Cc1ccc(Cl)cc1)C(=O)N[C@H](Cc1c[nH]c2ccccc12)C(=O)N[C@H]1CSSC[C@@H](C(=O)N[C@@H](CCCN=C(N)N)C(=O)N2CCC[C@H]2C(=O)N[C@H](C)C(N)=O)NC(=O)[C@@H](CCCN=C(N)N)NC(=O)[C@H](Cc2ccc(O)cc2)NC1=O`, which Activity (Rattus norvegicus [1]) is on record?
A: 0%

Q: How did the Activity (Rattus norvegicus [5]) turn out when `CC(=O)N[C@H](Cc1ccc2ccccc2c1)C(=O)N[C@H](Cc1ccc(Cl)cc1)C(=O)N[C@H](Cc1c[nH]c2ccccc12)C(=O)N[C@@H](CO)C(=O)N[C@@H](Cc1ccc(O)cc1)C(=O)N[C@H](CCCN=C(N)N)C(=O)N[C@@H](Cc1ccc(O)cc1)C(=O)N[C@@H](CCCN=C(N)N)C(=O)N1CCC[C@H]1C(=O)N[C@H](C)C(N)=O` was run?
A: 31%

Q: And the Activity (Rattus norvegicus [6])?
A: 89%

Q: And the Activity (Rattus norvegicus [7])?
A: 100%

Q: Which results are given for `CC(=O)N[C@H](Cc1ccc2ccccc2c1)C(=O)N[C@H](Cc1ccc(Cl)cc1)C(=O)N[C@H](Cc1c[nH]c2ccccc12)C(=O)N[C@@H](CO)C(=O)N[C@@H](Cc1ccc(O)cc1)C(=O)N[C@H](CCCN=C(N)N)C(=O)N[C@@H](Cc1ccc(Cl)cc1)C(=O)N[C@@H](CCCN=C(N)N)C(=O)N1CCC[C@H]1C(=O)N[C@H](C)C(N)=O`?
A: Activity (Rattus norvegicus [8]): 9%; Activity (Rattus norvegicus [9]): 100%

Q: With `CC(=O)N[C@H](Cc1ccc2ccccc2c1)C(=O)N[C@H](Cc1ccc2ccccc2c1)C(=O)N[C@H](Cc1c[nH]c2ccccc12)C(=O)N[C@@H](CO)C(=O)N[C@@H](Cc1ccc(O)cc1)C(=O)N[C@H](CCCN=C(N)N)C(=O)N[C@@H](Cc1ccc(O)cc1)C(=O)N[C@@H](CCCN=C(N)N)C(=O)N1CCC[C@H]1C(=O)N[C@H](C)C(N)=O` as the compound, how does the Activity (Rattus norvegicus [6]) read?
A: 11%

Q: Which results are given for `CC(=O)N[C@H](Cc1ccc2ccccc2c1)C(=O)N[C@H](Cc1ccc(Cl)cc1)C(=O)N[C@H](Cc1c[nH]c2ccccc12)C(=O)N[C@@H](CO)C(=O)N[C@@H](Cc1ccc(O)cc1)C(=O)N[C@H](CCCN=C(N)N)C(=O)N(C)[C@@H](Cc1ccccc1)C(=O)N[C@@H](CCCN=C(N)N)C(=O)N1CCC[C@H]1C(=O)N[C@H](C)C(N)=O`?
A: Activity (Rattus norvegicus [10]): 11%; Activity (Rattus norvegicus [11]): 13%

Q: What does the source list for `CC(=O)N[C@H](Cc1ccc2ccccc2c1)C(=O)N[C@H](Cc1ccc(Cl)cc1)C(=O)N[C@H](Cc1c[nH]c2ccccc12)C(=O)N[C@@H](CO)C(=O)N[C@@H](Cc1ccc(O)cc1)C(=O)N[C@H](CCCN=C(N)N)C(=O)N[C@@H](CC(C)C)C(=O)N[C@@H](CCCN=C(N)N)C(=O)N1CCC[C@H]1C(=O)N[C@H](C)C(N)=O` (Ac-[d2Nal][dPhe(4-Cl)][dW]SY[dR]LRP[dA]-NH2)?
A: Activity (Rattus norvegicus [10]): 100%; Activity (Rattus norvegicus [12]): 77%

Q: For `CC(=O)N[C@H](Cc1ccc2ccccc2c1)C(=O)N[C@H](Cc1ccc(Cl)cc1)C(=O)N[C@H](Cc1c[nH]c2ccccc12)C(=O)N[C@@H](CO)C(=O)N[C@@H](Cc1ccc(O)cc1)C(=O)N[C@H](CCCN=C(N)N)C(=O)N[C@@H](Cc1ccc(F)cc1)C(=O)N[C@@H](CCCN=C(N)N)C(=O)N1CCC[C@H]1C(=O)N[C@H](C)C(N)=O`, which Activity (Rattus norvegicus [13]) is on record?
A: 75%

Q: What about the Activity (Rattus norvegicus [14]) of the same compound?
A: 0%

Q: With `CC(=O)N[C@H](Cc1ccc2ccccc2c1)C(=O)N[C@H](Cc1ccc(Cl)cc1)C(=O)N[C@H](Cc1c[nH]c2ccccc12)C(=O)N[C@@H](CO)C(=O)N[C@@H](Cc1ccc(O)cc1)C(=O)N[C@H](CCCN=C(N)N)C(=O)N[C@@H](Cc1c(F)c(F)c(F)c(F)c1F)C(=O)N[C@@H](CCCN=C(N)N)C(=O)N1CCC[C@H]1C(=O)N[C@H](C)C(N)=O` as the compound, how does the Activity (Rattus norvegicus [15]) read?
A: 20%

Q: And the Activity (Rattus norvegicus [16])?
A: 100%

Q: `CC(=O)N[C@H](Cc1ccc2ccccc2c1)C(=O)N[C@@H]1CSSC[C@@H](C(=O)N[C@@H](CCCN=C(N)N)C(=O)N2CCC[C@H]2C(=O)N[C@H](C)C(N)=O)NC(=O)[C@@H](CCCN=C(N)N)NC(=O)[C@H](Cc2ccc(O)cc2)NC(=O)[C@H](CO)NC(=O)[C@@H](Cc2c[nH]c3ccccc23)NC1=O` was tested. Which Activity (Rattus norvegicus [1]) did it give?
A: 0%

Q: `CC(=O)N[C@H](Cc1ccc2ccccc2c1)C(=O)N[C@H](Cc1ccc(Cl)cc1)C(=O)N[C@@H]1CSSC[C@@H](C(=O)N[C@@H](CCCN=C(N)N)C(=O)N2CCC[C@H]2C(=O)N[C@H](C)C(N)=O)NC(=O)[C@@H](CCCN=C(N)N)NC(=O)[C@H](Cc2ccc(O)cc2)NC(=O)[C@H](CO)NC1=O` was tested. Which Activity (Rattus norvegicus [17]) did it give?
A: 0%

Q: With `CC(=O)N[C@H](Cc1ccc2ccccc2c1)C(=O)N[C@H](Cc1ccc(Cl)cc1)C(=O)N[C@H](Cc1c[nH]c2ccccc12)C(=O)N[C@@H](CO)C(=O)N[C@@H](Cc1ccc(O)cc1)C(=O)N[C@H](CCCN=C(N)N)C(=O)N[C@H](C(=O)N[C@@H](CCCN=C(N)N)C(=O)N1CCC[C@H]1C(=O)N[C@H](C)C(N)=O)[C@@H](C)O` as the compound, how does the Activity (Rattus norvegicus [18]) read?
A: 20%

Q: For `CC(=O)N[C@H](Cc1ccc2ccccc2c1)C(=O)N[C@H](Cc1ccc(Cl)cc1)C(=O)N[C@H](Cc1c[nH]c2ccccc12)C(=O)N[C@@H](CO)C(=O)N[C@@H](Cc1ccc(O)cc1)C(=O)N[C@H](CCCN=C(N)N)C(=O)N[C@@H](Cc1ccccc1)C(=O)N[C@@H](CCCN=C(N)N)C(=O)N1CCC[C@H]1C(=O)N[C@H](C)C(N)=O` (Ac-[d2Nal][dPhe(4-Cl)][dW]SY[dR]FRP[dA]-NH2), which Activity (Rattus norvegicus [19]) is on record?
A: 64%

Q: `CC(=O)N[C@H](Cc1ccc2ccccc2c1)C(=O)N[C@H](Cc1ccc2ccccc2c1)C(=O)N[C@H](Cc1c[nH]c2ccccc12)C(=O)N[C@@H](CO)C(=O)N[C@@H](Cc1ccc(O)cc1)C(=O)N[C@H](CCCN=C(N)N)C(=O)N[C@@H](CC(C)C)C(=O)N[C@@H](CCCN=C(N)N)C(=O)N1CCC[C@H]1C(=O)N[C@H](C)C(N)=O` was tested. Which Activity (Rattus norvegicus [8]) did it give?
A: 0%

Q: With `CC(=O)N[C@H](Cc1ccc2ccccc2c1)C(=O)N[C@H](Cc1ccc(Cl)cc1)C(=O)N[C@H](Cc1c[nH]c2ccccc12)C(=O)N[C@@H](CO)C(=O)N[C@@H](Cc1ccc(O)cc1)C(=O)N[C@H](CCCN=C(N)N)C(=O)N[C@@H](CCCCN)C(=O)N[C@@H](CCCN=C(N)N)C(=O)N1CCC[C@H]1C(=O)N[C@H](C)C(N)=O` as the compound, how does the Activity (Rattus norvegicus [20]) read?
A: 0%

Q: How did the Activity (Rattus norvegicus [6]) turn out when `CC(=O)N[C@H](Cc1ccc2ccccc2c1)C(=O)N[C@H](Cc1ccc(Cl)cc1)C(=O)N[C@H](Cc1c[nH]c2ccccc12)C(=O)N[C@@H](CO)C(=O)N[C@@H](Cc1ccc(O)cc1)C(=O)N[C@H](CCCN=C(N)N)C(=O)N[C@@H](Cc1ccc(C)cc1)C(=O)N[C@@H](CCCN=C(N)N)C(=O)N1CCC[C@H]1C(=O)N[C@H](C)C(N)=O` was run?
A: 22%

Q: For `CC(=O)N[C@H](Cc1ccc2ccccc2c1)C(=O)N[C@H](Cc1ccc(Cl)cc1)C(=O)N[C@H](Cc1c[nH]c2ccccc12)C(=O)N[C@@H](CO)C(=O)N[C@@H](Cc1ccc(O)cc1)C(=O)N[C@H](CCCN=C(N)N)C(=O)N[C@@H](Cc1c[nH]c2ccccc12)C(=O)N[C@@H](CCCN=C(N)N)C(=O)N1CCC[C@H]1C(=O)N[C@H](C)C(N)=O`, which Activity (Rattus norvegicus [4]) is on record?
A: 10%

Q: And the Activity (Rattus norvegicus [13])?
A: 85%
